Test results as given in ChEMBL document CHEMBL4049434, “Radiolabeled Dibenzodiazepinone-Type Antagonists Give Evidence of Dualsteric Binding at the M2 Muscarinic Acetylcholine Receptor” (J Med Chem, 2017).

How the values were obtained:
[1] = target: T1, Muscarinic acetylcholine receptor M2 (Homo sapiens, UniProt P08172); test: Binding affinity to human muscarinic acetylcholine receptor M2 expressed in live adherent CHOK9 cells after 2 hrs by liquid scintillation counting assay; format: cell-based
T1 sequence (P08172 whole entry): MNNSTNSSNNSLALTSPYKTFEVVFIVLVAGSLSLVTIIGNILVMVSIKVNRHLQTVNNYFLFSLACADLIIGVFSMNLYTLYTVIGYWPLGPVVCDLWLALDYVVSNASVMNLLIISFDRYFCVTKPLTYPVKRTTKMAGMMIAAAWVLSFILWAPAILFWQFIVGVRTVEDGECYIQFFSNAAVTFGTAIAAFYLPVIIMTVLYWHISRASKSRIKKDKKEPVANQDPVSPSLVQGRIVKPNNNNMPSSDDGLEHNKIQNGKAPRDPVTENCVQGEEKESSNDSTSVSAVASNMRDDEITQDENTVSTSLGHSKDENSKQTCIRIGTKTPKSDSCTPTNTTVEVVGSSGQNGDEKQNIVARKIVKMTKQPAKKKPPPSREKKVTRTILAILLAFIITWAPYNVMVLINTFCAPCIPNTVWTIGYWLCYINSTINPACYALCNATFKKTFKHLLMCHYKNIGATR
How it was run: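 Live adherent CHO-hM2 cells in L15 medium with 1% BSA, 23 ± 1 °C, 2 h incubation. Competition at 2 nM radioligand; additional 4, 8, 15 and 30 nM in W84 experiments. […] Saturation data fitted one-site; competition by four-parameter logistic fits; at least three experiments in triplicate.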

[2] = target: T1, Muscarinic acetylcholine receptor M2; test: Binding affinity to human muscarinic acetylcholine receptor M2 expressed in CHOK9 cell homogenate after 2 hrs by liquid scintillation counting assay; details: read-out: Kd(app)
How it was run: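 CHO-hM2 cell homogenates (25–30 μg protein/well) in L15 medium with 1% BSA, 23 ± 1 °C, 2 h with tritiated dimeric radioligand. Competition used 0.5 nM radioligand; additional 0.4, 1, 2 and 4 nM in W84 experiments. […] Four-parameter logistic fits; at least three experiments in triplicate.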

[3] = target: T1, Muscarinic acetylcholine receptor M2; test: Binding affinity to human muscarinic acetylcholine receptor M2 expressed in CHOK9 cell homogenate assessed as saturation binding after 2 hrs by liquid scintillation counting assay
[4] = target: T1, Muscarinic acetylcholine receptor M2; test: Displacement of [3H]NMS from human muscarinic acetylcholine receptor M2 expressed in CHOK9 cells after 3 hrs by liquid scintillation counting assay; format: cell-based; details: read-out: Ki

O=C(O)C(F)(F)F.O=C(O)C(F)(F)F.O=C(O)C(F)(F)F.O=C(O)C(F)(F)F.[3H]CC([3H])C(=O)NC1CN(CCCCC2CCN(CC(=O)N3c4ccccc4NC(=O)c4ccccc43)CC2)CCN(CCCCC2CCN(CC(=O)N3c4ccccc4NC(=O)c4ccccc43)CC2)C1 (centres undefined)
Kd [1]: 8.4 nM | Kd [2]: 3 to 4.6 nM | Kd [3]: 4.6 nM | Ki [4]: 0.71 nM
